Assay results gathered from unrelated publications.
Target: Platelet-derived growth factor receptor beta (PDGFRB, Homo sapiens, UniProt P09619)

SMILES	assay	conditions	quantity	value
O=C(Nc1cccnn1)N1CCC(=Cc2cccc(Oc3ccc(C(F)(F)F)cn3)c2)CC1	cell-free assay, competition with immobilised ligand	1 µM	remaining binding	97%
Cc1[nH]c(/C=C2\C(=O)Nc3ccc(F)cc32)c(C)c1C(=O)N[C@H]1CCN(C(=O)N(C)C)C1	enzyme activity, inhibitor	0.1 µM	remaining activity	97%
CCN(CC)CCNC(=O)c1c(C)[nH]c(/C=C2\C(=O)Nc3ccc(Cl)cc32)c1C	enzyme activity, inhibitor	0.5 µM	remaining activity	9.28%
CCCOc1ccc(OC)c(F)c1C(=O)c1ccc(C(=O)N[C@@H]2CNC[C@H]2NC(=O)c2ccc3[nH]ncc3c2)cc1	enzyme activity, inhibitor	10 µM	remaining activity	74%
COc1cc(Cl)c(C(=O)N[C@@H](CN[C@H]2CC[C@@H](N)CC2)Cc2ccc(C#N)cc2)cc1-c1ccc(CN[C@H](C)c2ccc(C)cc2)o1	enzyme activity, inhibitor	1 µM	remaining activity	95%
CCCS(=O)(=O)Nc1ccc(F)c(C(=O)c2c[nH]c3ncc(-c4ccc(Cl)cc4)cc23)c1F	enzyme activity, inhibitor	1 µM	inhibition	< 20%
CN(C)c1ccc(C=C2C(=O)Nc3ccccc32)cc1	enzyme activity, inhibitor	0.5 µM	remaining activity	85.8%
CS(=O)(=O)N1CCCC(NC(=O)[C@H](CCC2CCCCC2)NC(=O)c2ccc(CNc3ncnc4c3nnn4-c3ccccc3)cc2)C1 (some centres unmarked)	cell-free assay, competition with immobilised ligand	0.1 µM	remaining binding	86%
Cc1ccc(C(=O)Nc2ccc(CN3CCN(C)CC3)c(C(F)(F)F)c2)cc1C#Cc1cnc2cccnn12	enzyme activity, inhibitor	23.5 nM	remaining activity	1.6%
O=C(CSc1nc2nccnc2c(=O)n1CCc1ccccc1)Nc1nccs1	enzyme activity, inhibitor	10 µM	inhibition	2%
Nc1ncnc2occ(-c3ccc(NC(=O)Nc4cc(C(F)(F)F)ccc4F)cc3)c12	enzyme activity, inhibitor	20 µM	remaining activity	0%
Cc1ccc(NC(=O)c2ccc(CN3CCN(C)CC3)cc2)cc1Nc1nccc(-c2cccnc2)n1	enzyme activity, inhibitor	0.5 µM	activity vs control	39.1%
CN(C)c1ncnc(-c2ccc3nc(Nc4cc(CN5CCN(C(=O)CC(F)(F)F)CC5)ccn4)[nH]c3c2)c1Cl	cell-free assay, competition with immobilised ligand	1 µM	remaining binding	100%
Oc1ccc(-c2nc(-c3ccncc3)c(-c3ccc(F)cc3)[nH]2)cc1	cell-free assay	0.5 µM	remaining signal	104%
COc1cc2ncnc(Nc3ccc(Oc4ccccc4)c(C)c3C)c2cc1OC	enzyme activity, inhibitor	1 µM	inhibition	6%
Cc1noc([C@H]2C[C@@H](c3ccc(C(F)(F)F)cc3)CN(C(=O)N3CCS(=O)(=O)C3)C2)n1	cell-free assay, competition with immobilised ligand	1 µM	remaining binding	100%
O=C1NC(=O)c2cc(Nc3ccc(F)cc3)c(Nc3ccc(F)cc3)cc21	cell-free assay	0.5 µM	remaining signal	93.9%
O=C(Nc1cnn(-c2csc(C(=O)NC3COC3)c2)c1)Nc1ccccc1Cl	enzyme activity, inhibitor	5 µM	remaining activity	107%
CCCOc1ccc([C@@H]2[C@@H](C(=O)O)[C@H](c3ccc4c(c3)OCO4)CN2CC(=O)Nc2c(CC)cccc2CC)cc1	cell-free assay, competition with immobilised ligand	1 µM	remaining binding	100%
Cc1cnc(NC2CCOCC2)nc1-n1cnc(C(=O)NC(CN)c2cc(F)cc(Cl)c2)c1 (centres unmarked)	enzyme activity, inhibitor, radiometric	1 µM	remaining activity	92%
CC(C)c1ccc(NC(=O)c2cccs2)c(-c2nc3ccccc3[nH]c2=O)c1	enzyme activity, inhibitor	1 µM	activity vs control	105%
O=C1c2ccccc2-c2n[nH]c3cccc1c23	enzyme activity, inhibitor	0.5 µM	activity vs control	85.1%
Cc1cc(NC(=O)c2cccc3cc(-c4cccc5[nH]nc(N)c45)ccc23)ccc1F	enzyme activity, inhibitor	0.1 µM	activity vs control	101%
O=c1nc(-c2ccccn2)sc2ccccc12	cell-free assay, competition with immobilised ligand	1 µM	remaining binding	83%
Oc1cccc(-c2nc(N3CCOCC3)c3oc4ncccc4c3n2)c1	cell-free assay	0.5 µM	remaining signal	99.2%
Cn1cc(Cl)c2c(Oc3c(F)cc(Nc4cc(Cl)nc(N)n4)cc3F)ccnc21	cell-free assay, competition with immobilised ligand	0.1 µM	remaining binding	96%
O=[N+]([O-])c1cccc2[nH]c(CNc3nc(N4CCOCC4)nc4c3ncn4-c3ccsc3)nc12	binding, competition with immobilised ligand	10 µM	binding vs control	8.2%
O=C(Nc1cccnn1)N1CC(C/C=C/c2cncc(Oc3ccc(C(F)(F)F)cn3)n2)C1	cell-free assay, competition with immobilised ligand	1 µM	remaining binding	81%
Cc1ccc(Nc2nccc(N(C)c3ccc4c(C)n(C)nc4c3)n2)cc1S(N)(=O)=O	enzyme activity, inhibitor	10 µM	inhibition	97%
